The target in experiment [1] is Beta-lactamase (Pseudomonas aeruginosa (strain ATCC 15692 / PAO1 / 1C / PRS 101 / LMG12228)) (UniProt P24735). In words: Inhibition of Pseudomonas aeruginosa CL5701 beta lactamase AmpC assessed as concentration required to reduce imipenem MIC.
Experiment [2] addresses Beta-lactamase (Pseudomonas aeruginosa (strain ATCC 15692 / PAO1 / 1C / PRS 101 / LMG12228), UniProt P24735). In words: Inhibition of Pseudomonas aeruginosa beta lactamase AmpC by spectrophotometry. In short, it runs like this:
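Nitrocefin hydrolysis by P. aeruginosa AmpC, enzyme and substrate in 100 mM KH2PO4 pH 7 with 0.005% BSA. Inhibitor serially diluted from DMSO and preincubated with AmpC 40 min at room temperature. Substrate then added for a further 40 min, quenched with 2.5 N acetic acid, absorbance read at 492 nm. IC50 taken from semi-log plots of inhibition versus concentration.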

The subject of experiment [3] is Pseudomonas aeruginosa. In words: Antimicrobial activity against Pseudomonas aeruginosa CL5701 infected in mouse spleen assessed as reduction in colony forming unit at 2.5 mg/kg qid for 1 hr administered after 1.25 hrs of infusion. The class given is functional. The procedure, abridged: (§1)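 In vivo P. aeruginosa CL5701 infection: imipenem/cilastatin 2.5 mpk given with the BLI at 2.35 or 4.7 mpk, by 1.25 h infusion QID for 1 day. Bacterial CFU counted in the spleen and expressed as log reduction relative to imipenem/cilastatin alone.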

Experiment [4] has as its system Pseudomonas aeruginosa. Description: Antimicrobial activity against Pseudomonas aeruginosa CL5701 infected in mouse spleen assessed as reduction in colony forming unit at 2.35 mg/kg qid for 1 hr administered after 1.25 hrs of infusion. The class given is functional. In short, it runs like this:
as §1

Experiment [5] relates to Pseudomonas aeruginosa. Description: Antimicrobial activity against Pseudomonas aeruginosa CL5701 infected in mouse spleen assessed as reduction in colony forming unit at 4.7 mg/kg qid for 1 hr administered after 1.25 hrs of infusion. It counts as functional. The procedure, abridged: as §1

Beta-lactamase (Pseudomonas aeruginosa (strain ATCC 15692 / PAO1 / 1C / PRS 101 / LMG12228)), sequence (P24735 27-397 limits assumed): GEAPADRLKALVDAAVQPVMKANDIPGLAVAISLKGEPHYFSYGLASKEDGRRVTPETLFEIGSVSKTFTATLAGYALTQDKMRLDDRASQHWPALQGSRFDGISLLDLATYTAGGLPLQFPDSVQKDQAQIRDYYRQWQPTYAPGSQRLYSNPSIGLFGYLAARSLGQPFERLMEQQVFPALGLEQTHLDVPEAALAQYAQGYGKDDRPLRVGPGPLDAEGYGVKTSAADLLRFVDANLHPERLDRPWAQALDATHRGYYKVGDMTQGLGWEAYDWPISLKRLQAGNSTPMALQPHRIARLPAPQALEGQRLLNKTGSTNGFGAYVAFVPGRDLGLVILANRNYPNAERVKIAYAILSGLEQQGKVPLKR
Beta-lactamase, sequence (P24735 whole entry): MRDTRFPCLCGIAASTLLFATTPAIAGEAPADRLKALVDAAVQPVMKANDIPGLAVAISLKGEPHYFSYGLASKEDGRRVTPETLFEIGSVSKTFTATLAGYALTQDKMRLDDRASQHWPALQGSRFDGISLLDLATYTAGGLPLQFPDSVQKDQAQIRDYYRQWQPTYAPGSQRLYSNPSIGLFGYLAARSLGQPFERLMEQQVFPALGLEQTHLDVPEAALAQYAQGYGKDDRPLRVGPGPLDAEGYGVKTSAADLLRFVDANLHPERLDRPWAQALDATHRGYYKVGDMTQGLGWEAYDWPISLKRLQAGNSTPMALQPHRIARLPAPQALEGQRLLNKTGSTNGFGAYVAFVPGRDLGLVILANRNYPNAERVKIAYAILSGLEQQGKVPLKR

As to `O=C(N[C@@H]1CCCNCC1)N1CC[C@@H]2[C@H]1C(=O)N2S(=O)(=O)O`, the Activity in experiment [1] was 25 µM.

Consider `O=C(N[C@@H]1CNCCOC1)N1CC[C@@H]2[C@H]1C(=O)N2S(=O)(=O)O`, for which the Activity in experiment [1] came to 25 µM.

With `O=C(NC1CCCCNCC1)N1CC[C@@H]2[C@H]1C(=O)N2S(=O)(=O)O` (stereo in doubt; 12), the Activity in experiment [1] is more than 100 µM.

For orientation: IC50 means the concentration that inhibits the measured activity by half. Higher therefore signals a need for much substance. `O=C(N[C@H]1CCCNCC1)N1CC[C@@H]2[C@H]1C(=O)N2S(=O)(=O)O`: in experiment [2], the IC50 is 1 µM. Moreover, the Activity in experiment [1] was 9.4 µM. Moreover, the log10cfu in experiment [3] and in experiment [4] was 4.6 each time.

Regarding `O=C(N[C@H]1CNCCOC1)N1CC[C@@H]2[C@H]1C(=O)N2S(=O)(=O)O`, in experiment [1], the Activity was 50 µM.

In the case of `O=C(NC1CCCCNCC1)N1CC[C@@H]2[C@H]1C(=O)N2S(=O)(=O)O` (single isomer, unassigned), the Activity in experiment [1] is 12.5 µM.

`O=C(N[C@H]1CCCCNC1)N1CC[C@@H]2[C@H]1C(=O)N2S(=O)(=O)O` came in with an IC50 in experiment [2] of 1.9 µM. Further, the Activity in experiment [1] was found to be 50 µM.

With `O=C(NC1CCCCCC1)N1CC[C@@H]2[C@H]1C(=O)N2S(=O)(=O)O`, in experiment [1], the Activity was more than 100 µM.

Turning to `O=C(NC1CCCCNCCC1)N1CC[C@@H]2[C@H]1C(=O)N2S(=O)(=O)O` (stereo in doubt; 14) [listing 1 of 2 here], the Activity in experiment [1] was more than 100 µM.

`O=C1NCCCC[C@@H]1NC(=O)N1CC[C@@H]2[C@H]1C(=O)N2S(=O)(=O)O`: in experiment [2], the IC50 is 0.8 µM. The Activity in experiment [1] is more than 100 µM.

`O=C(NC1CCCCNCCC1)N1CC[C@@H]2[C@H]1C(=O)N2S(=O)(=O)O` (stereo in doubt; 13) [listing 1 of 2 here]: the Activity in experiment [1] is more than 100 µM.

Turning to `O=C(NC1CCCCNCCC1)N1CC[C@@H]2[C@H]1C(=O)N2S(=O)(=O)O` (stereo in doubt; 13) [listing 2 of 2 here], in experiment [2], the IC50 turned out to be 4 µM.

In turn, `O=C(NC1CNCCNC1)N1CC[C@@H]2[C@H]1C(=O)N2S(=O)(=O)O` displayed a half-maximal inhibitory concentration (IC50) in experiment [2] of 17 µM. Further, in experiment [1], the Activity was 100 µM.

`O=C(NC1CCCCNCCC1)N1CC[C@@H]2[C@H]1C(=O)N2S(=O)(=O)O` (stereo in doubt; 14) [listing 2 of 2 here]: the IC50 in experiment [2] stood at 5 µM.

As for `O=C(NC1CCCNCCC1)N1CC[C@@H]2[C@H]1C(=O)N2S(=O)(=O)O`, 3.4 µM corresponded to half-maximal inhibition in experiment [2] (IC50). The Activity in experiment [1] was 25 µM.

Turning to `O=C(NC1CCNCC1)N1CC[C@@H]2[C@H]1C(=O)N2S(=O)(=O)O`, in experiment [1], the Activity stood at 21 µM. Also, the log10cfu in experiment [5] is reported as 4.7.

Values taken from ChEMBL document CHEMBL1159072, “Side chain SAR of bicyclic beta-lactamase inhibitors (BLIs). 1. Discovery of a class C BLI for combination with imipinem” (Bioorg Med Chem Lett, 2010).
